What was measured:
Rattus norvegicus [1] = test: Antiinflammatory activity in albino rat assessed as inhibition of carrageenan-induced paw edema at 0.029 mmol/kg, po after 2 hrs relative to control; assay type: functional
Procedure, shortened: (§1)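 Adult albino rats of either sex, 120–150 g, six per group. Compounds at 0.029 mmol/kg suspended in saline with a few drops of Tween 80 and given by oral stomach tube. After 1 h, 0.1 ml of freshly prepared 1% carrageenan in saline injected subplantar into the right hind paw. Paw thickness measured at 1–4 h; % edema inhibition versus control; mean ± SEM; ANOVA.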

Rattus norvegicus [2] = test: Antiinflammatory activity in albino rat assessed as inhibition of carrageenan-induced paw edema at 0.029 mmol/kg, po after 3 hrs relative to control; assay type: functional; procedure, shortened: as §1
Rattus norvegicus [3] = test: Antiinflammatory activity in albino rat assessed as inhibition of carrageenan-induced paw edema at 0.029 mmol/kg, po after 4 hrs relative to control; assay type: functional; procedure, shortened: as §1
Rattus norvegicus [4] = test: Antiinflammatory activity in albino rat assessed as inhibition of carrageenan-induced paw edema at 0.029 mmol/kg, po after 4 hrs relative to indomethacin; assay type: functional
Procedure, shortened: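 Rat carrageenan paw edema: oral 0.029 mmol/kg in saline/Tween 80, 1 h before subplantar 0.1 ml 1% carrageenan into the right hind paw; six rats per group. Potency is % inhibition of the test compound divided by % inhibition of indomethacin at 4 h.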

Rattus norvegicus [5] = test: Gastrointestinal toxicity in albino rat assessed as ulcerogenic index at 0.029 mmol/kg, po after 5 hrs; assay type: organism-based; details: in vivo
Procedure, shortened: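 Adult albino rats of either sex (120–150 g), 6 per group, got the test compounds orally by stomach tube as a suspension in saline with a few drops of tween 80. They were the same rats used in the carrageenan paw-edema test. Stomachs were then opened along the great curvature and examined for lesions or bleeding. Ulceration was recorded as the number of rats with ulcers out of 6.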

Mus musculus [6] = test: Analgesic activity in albino mouse assessed as decrease in acetic acid-induced writhing at 8.45 mg/kg, po administered 1 hr prior to acetic acid challenge relative to control; assay type: functional
Procedure, shortened: (§2)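 Albino mice of either sex, 18–22 g, six per group. Test agents suspended in saline with a few drops of Tween 80 and given by oral stomach tube; controls handled identically without drug. After 1 h, 0.3 ml of 1% acetic acid ip. Writhing contractions counted for 30 min, starting 5 min after injection. % protection versus control mean; mean ± SEM; one-way ANOVA with post hoc test.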

Rattus norvegicus [7] = test: Antiinflammatory activity in albino rat assessed as inhibition of carrageenan-induced paw edema at 0.029 mmol/kg, po after 1 hr relative to control; assay type: functional; procedure, shortened: as §1
Mus musculus [8] = test: Analgesic activity in albino mouse assessed as decrease in acetic acid-induced writhing at 10.45 mg/kg, po administered 1 hr prior to acetic acid challenge relative to control; assay type: functional; procedure, shortened: as §2
Mus musculus [9] = test: Analgesic activity in albino mouse assessed as decrease in acetic acid-induced writhing at 8.94 mg/kg, po administered 1 hr prior to acetic acid challenge relative to control; assay type: functional; procedure, shortened: as §2
Mus musculus [10] = test: Analgesic activity in albino mouse assessed as decrease in acetic acid-induced writhing at 7.63 mg/kg, po administered 1 hr prior to acetic acid challenge relative to control; assay type: functional; procedure, shortened: as §2
Mus musculus [11] = test: Analgesic activity in albino mouse assessed as decrease in acetic acid-induced writhing at 8.59 mg/kg, po administered 1 hr prior to acetic acid challenge relative to control; assay type: functional; procedure, shortened: as §2
Mus musculus [12] = test: Analgesic activity in albino mouse assessed as decrease in acetic acid-induced writhing at 0.4 mg/kg, po administered 1 hr prior to acetic acid challenge; assay type: functional; procedure, shortened: as §2
Mus musculus [13] = test: Analgesic activity in albino mouse assessed as decrease in acetic acid-induced writhing at 8.68 mg/kg, po administered 1 hr prior to acetic acid challenge relative to control; assay type: functional; procedure, shortened: as §2
Mus musculus [14] = test: Analgesic activity in albino mouse assessed as decrease in acetic acid-induced writhing at 0.8 mg/kg, po administered 1 hr prior to acetic acid challenge; assay type: functional; procedure, shortened: as §2
Mus musculus [15] = test: Analgesic activity in albino mouse assessed as decrease in acetic acid-induced writhing at 1 mg/kg, po administered 1 hr prior to acetic acid challenge; assay type: functional; procedure, shortened: as §2
Mus musculus [16] = test: Analgesic activity in albino mouse assessed as decrease in acetic acid-induced writhing at 2 mg/kg, po administered 1 hr prior to acetic acid challenge; assay type: functional; procedure, shortened: as §2
Mus musculus [17] = test: Analgesic activity in albino mouse assessed as decrease in acetic acid-induced writhing at 4 mg/kg, po administered 1 hr prior to acetic acid challenge; assay type: functional; procedure, shortened: as §2
Mus musculus [18] = test: Analgesic activity in albino mouse assessed as decrease in acetic acid-induced writhing at 8 mg/kg, po administered 1 hr prior to acetic acid challenge; assay type: functional; procedure, shortened: as §2
Mus musculus [19] = test: Analgesic activity in po dosed albino mouse assessed as decrease in acetic acid-induced writhing administered 1 hr prior to acetic acid challenge; assay type: functional, organism-based; procedure, shortened: as §2
Mus musculus [20] = test: Analgesic activity in albino mouse assessed as decrease in acetic acid-induced writhing at 11.75 mg/kg, po administered 1 hr prior to acetic acid challenge relative to control; assay type: functional; procedure, shortened: as §2
Mus musculus [21] = test: Analgesic activity in albino mouse assessed as decrease in acetic acid-induced writhing at 11.49 mg/kg, po administered 1 hr prior to acetic acid challenge relative to control; assay type: functional; procedure, shortened: as §2
Mus musculus [22] = test: Analgesic activity in albino mouse assessed as decrease in acetic acid-induced writhing at 9 mg/kg, po administered 1 hr prior to acetic acid challenge relative to control; assay type: functional; procedure, shortened: as §2
Mus musculus [23] = test: Analgesic activity in albino mouse assessed as decrease in acetic acid-induced writhing at 10.24 mg/kg, po administered 1 hr prior to acetic acid challenge relative to control; assay type: functional; procedure, shortened: as §2
Mus musculus [24] = test: Analgesic activity in albino mouse assessed as decrease in acetic acid-induced writhing at 8.12 mg/kg, po administered 1 hr prior to acetic acid challenge relative to control; assay type: functional; procedure, shortened: as §2
Rattus norvegicus [25] = test: Antiinflammatory activity in albino rat assessed as inhibition of carrageenan-induced paw edema at 10 mg/kg, po; assay type: functional
Procedure, shortened: (§3)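 Rat carrageenan paw edema with oral dosing at 10, 15, 20 and 25 mg/kg, suspended in saline with Tween 80, 1 h before subplantar 0.1 ml 1% carrageenan into the right hind paw. % edema inhibition versus control at each dose; IC50 (mg/kg) derived from these four doses.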

Rattus norvegicus [26] = test: Antiinflammatory activity in albino rat assessed as inhibition of carrageenan-induced paw edema at 15 mg/kg, po; assay type: functional; procedure, shortened: as §3
Rattus norvegicus [27] = test: Antiinflammatory activity in albino rat assessed as inhibition of carrageenan-induced paw edema at 20 mg/kg, po; assay type: functional; procedure, shortened: as §3
Rattus norvegicus [28] = test: Antiinflammatory activity in albino rat assessed as inhibition of carrageenan-induced paw edema at 25 mg/kg, po; assay type: functional; procedure, shortened: as §3
Rattus norvegicus [29] = test: Antiinflammatory activity in po dosed albino rat assessed as inhibition of carrageenan-induced paw edema; assay type: functional, organism-based
Procedure, shortened: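 Adult albino rats of either sex, 120–150 g, groups of 6. Compound suspended in saline with a few drops of tween 80, given by oral stomach tube 1 h before subplantar injection of freshly prepared 1% carrageenan (0.1 ml) in saline into right hind paw. Paw thickness read at 1–4 h; % edema inhibition versus carrageenan control; mean ± SEM, one-way ANOVA with post hoc test.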

Mus musculus [30] = test: Analgesic activity in albino mouse assessed as decrease in acetic acid-induced writhing at 7.69 mg/kg, po administered 1 hr prior to acetic acid challenge relative to control; assay type: functional; procedure, shortened: as §2
Mus musculus [31] = test: Analgesic activity in albino mouse assessed as decrease in acetic acid-induced writhing at 8.04 mg/kg, po administered 1 hr prior to acetic acid challenge relative to control; assay type: functional; procedure, shortened: as §2
Mus musculus [32] = test: Analgesic activity in albino mouse assessed as decrease in acetic acid-induced writhing at 8.36 mg/kg, po administered 1 hr prior to acetic acid challenge relative to control; assay type: functional; procedure, shortened: as §2
Mus musculus [33] = test: Analgesic activity in albino mouse assessed as decrease in acetic acid-induced writhing at 8.47 mg/kg, po administered 1 hr prior to acetic acid challenge relative to control; assay type: functional; procedure, shortened: as §2
Mus musculus [34] = test: Analgesic activity in albino mouse assessed as decrease in acetic acid-induced writhing at 8.33 mg/kg, po administered 1 hr prior to acetic acid challenge relative to control; assay type: functional; procedure, shortened: as §2

SMILES	inhibition in vivo at 29 µmol/kg (Rattus norvegicus [1])	inhibition in vivo at 29 µmol/kg (Rattus norvegicus [2])	inhibition in vivo at 29 µmol/kg (Rattus norvegicus [3])	relative potency at 29 µmol/kg (Rattus norvegicus [4])	UI (Rattus norvegicus [5])	inhibition in vivo at 29 µmol/kg (Rattus norvegicus [7])	other results
CCCn1cnc2c(c1=N)C1CCCN1C(=S)N2CC (stereo not given)	15.7%	9.37%	6.82%	0.24	Non-toxic	13.5%	inhibition in vivo at 8.45 mg/kg (Mus musculus [6]): 77.2%
O=C1NC(c2ccccc2)NC2=C1C1CCCN1C(=O)N2c1ccccc1 (stereo not given)	12.4%	11.5%	10.6%	0.38		4.47%	inhibition in vivo at 10.45 mg/kg (Mus musculus [8]): 77.7%
CCCC/N=c1/c(C#N)c2n(c(=O)n1-c1ccccc1)CCC2	24%	19.4%	22.4%	0.81	Non-toxic	11.2%	inhibition in vivo at 8.94 mg/kg (Mus musculus [9]): 88.7%
CCN1C(=S)N2CCCC2c2c1ncn(C)c2=N (stereo not given)	14.1%	11.5%	9.93%	0.36	Non-toxic	11.2%	inhibition in vivo at 7.63 mg/kg (Mus musculus [10]): 97.6%
N#Cc1c2n(c(=O)n(-c3ccccc3)/c1=N\CCO)CCC2	22.3%	25.9%	27.3%	1	Non-toxic	5.6%	inhibition in vivo at 8.59 mg/kg (Mus musculus [11]): 87.8%
N#CC1=C(NCCN)N(c2ccccc2)C(=O)N2CCCC12 (stereo not given)	27.3%	25.9%	16.9%	0.61		15.7%	inhibition in vivo at 0.4 mg/kg (Mus musculus [12]): 49.4%; inhibition in vivo at 8.68 mg/kg (Mus musculus [13]): 96.3%; inhibition in vivo at 0.8 mg/kg (Mus musculus [14]): 81.3%; inhibition in vivo at 1 mg/kg (Mus musculus [15]): 90.6%; inhibition in vivo at 2 mg/kg (Mus musculus [16]): 94.4%; inhibition in vivo at 4 mg/kg (Mus musculus [17]): 96%; inhibition in vivo at 8 mg/kg (Mus musculus [18]): 96.4%; IC50 (Mus musculus [19]): 0.402 mg/kg
O=C1NC(c2ccc([N+](=O)[O-])cc2)NC2=C1C1CCCN1C(=O)N2c1ccccc1 (stereo not given)	14.1%	14.4%	19.2%	0.7		1.1%	inhibition in vivo at 11.75 mg/kg (Mus musculus [20]): 94.6%
N#Cc1c2n(c(=O)n(-c3ccccc3)/c1=N/c1cccc(C(F)(F)F)c1)CCC2	7.44%	8.63%	9.31%	0.34		8.97%	inhibition in vivo at 11.49 mg/kg (Mus musculus [21]): 63.8%
CCO/C=N/C1=C(C#N)C2CCCN2C(=O)N1c1ccccc1 (stereo not given)	9.12%	5.78%	4.96%	0.18	Non-toxic	22.4%	inhibition in vivo at 9 mg/kg (Mus musculus [22]): 69.8%
N#Cc1ccc(/N=c2\c(C#N)c3n(c(=O)n2-c2ccccc2)CCC3)cc1	28.1%	28.1%	23.6%	0.86	Non-toxic	16.9%	inhibition in vivo at 10.24 mg/kg (Mus musculus [23]): 82.9%
O=C1NC(c2ccccc2[N+](=O)[O-])NC2=C1C1CCCN1C(=O)N2c1ccccc1 (stereo not given)	14.1%	8.65%	3.73%	0.13		12.3%	inhibition in vivo at 11.75 mg/kg (Mus musculus [20]): 86.8%
CC/N=c1/c(C#N)c2n(c(=O)n1-c1ccccc1)CCC2	23.1%	24.5%	30.4%	1.11	Non-toxic	7.82%	inhibition in vivo at 8.12 mg/kg (Mus musculus [24]): 74.4%
C/N=c1/c(C#N)c2n(c(=O)n1-c1ccccc1)CCC2	26.5%	30.2%	34.8%	1.27	Non-toxic	19.1%	inhibition in vivo at 10 mg/kg (Rattus norvegicus [25]): 36%; inhibition in vivo at 15 mg/kg (Rattus norvegicus [26]): 43%; inhibition in vivo at 20 mg/kg (Rattus norvegicus [27]): 50.8%; inhibition in vivo at 25 mg/kg (Rattus norvegicus [28]): 62.7%; IC50 (Rattus norvegicus [29]): 17.77 mg/kg; inhibition in vivo at 7.69 mg/kg (Mus musculus [30]): 74%
CCN1C(=S)N2CCCC2c2c1ncn(CC)c2=N (stereo not given)	11.6%	10.8%	9.91%	0.36		11.6%	inhibition in vivo at 8.04 mg/kg (Mus musculus [31]): 75.9%
CCO/C=N/C1=C(C#N)C2CCCN2C(=S)N1CC (stereo not given)	19%	20.9%	20.5%	0.75	Non-toxic	12.3%	inhibition in vivo at 8.12 mg/kg (Mus musculus [24]): 88.1%
N/N=C(/N)C1=C(N)N(c2ccccc2)C(=O)N2CCCC12 (stereo not given)	27.3%	25.9%	23%	0.84		8.97%	inhibition in vivo at 8.36 mg/kg (Mus musculus [32]): 79%
C=CC/N=c1/c(C#N)c2n(c(=O)n1-c1ccccc1)CCC2	19%	23.1%	14.3%	0.52	Non-toxic	2.23%	inhibition in vivo at 8.47 mg/kg (Mus musculus [33]): 81.1%
NC1=C(/C(N)=N\O)C2CCCN2C(=O)N1c1ccccc1 (stereo not given)	14.9%	21.6%	27.3%	1		4.45%	inhibition in vivo at 8.33 mg/kg (Mus musculus [34]): 85.9%

Reference: ChEMBL document CHEMBL1155292, “Synthesis, analgesic and anti-inflammatory activities evaluation of some bi-, tri- and tetracyclic condensed pyrimidines” (Eur J Med Chem, 2009)
